ChEMBL document CHEMBL1157968, “Chemical and cytotoxic constituents from the leaves of Cinnamomum kotoense” (2006)

Experiments:
Format in all cases: functional
HeLa [1] = test: Cell cycle arrest in human HeLa cells pretreated with 10 uM Dexamethasone for 1 hr assessed as subG1 phase accumulation at 100 uM after 24 hrs by FACS
Outline: (§1)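 HeLa cells pretreated for 1 h with the listed agent (10 mM GSH ethyl ester, 10 µM dexamethasone, 10 µM pifithrin, 100 µM Boc-Asp(OMe)-fmk or 5 µM cyclosporin A), then given 100 µM compound for 24 h. Cells fixed in PBS-MeOH, stained with PI/RNase and analysed by flow cytometry for DNA content. At least three experiments, one representative shown.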

HeLa [2] = test: Cell cycle arrest in human HeLa cells assessed as S phase accumulation at 25 50 after 24 hrs by FACS
Outline: (§2)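 HeLa cells seeded 5 × 10^5 per dish 48 h ahead in DMEM with 10% FCS, then exposed to compound for 24 h (DMSO 0.1% final). Adherent and floating cells pooled, fixed in PBS-MeOH (1:2) at 4 °C for at least 18 h, and stained with PI (50 µg/mL) plus RNase A for 30 min at room temperature. Flow cytometry at 488 nm excitation, doublets gated out; phase percentages taken from DNA histograms.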

HeLa [3] = test: Cell cycle arrest in human HeLa cells pretreated with 5 uM cyclosporin A for 1 hr assessed as G1 phase accumulation at 100 uM after 24 hrs by FACS; outline: as §1
HeLa [4] = test: Cell cycle arrest in human HeLa cells pretreated with 100 uM Boc-Asp(OMe)-fmk for 1 hr assessed as S phase accumulation at 100 uM after 24 hrs by FACS; outline: as §1
HeLa [5] = test: Induction of apoptosis in human HeLa cells assessed as increase in intracellular peroxide level at 100 uM after 3 hrs by FACS relative to untreated control
Outline: (§3)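 HeLa cells at 80% confluence were refed and exposed to 100 µM for 1, 3 or 24 h. They were loaded with 10 µM DCFH-DA for 30 min in the dark, trypsinized and resuspended in PBS. DCF fluorescence was measured by flow cytometry and expressed as fold versus untreated cells. At least three experiments.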

HeLa [6] = test: Cell cycle arrest in human HeLa cells pretreated with 10 uM Dexamethasone for 1 hr assessed as S phase accumulation at 100 uM after 24 hrs by FACS; outline: as §1
HeLa [7] = test: Induction of apoptosis in human HeLa cells assessed as increase caspase 3/7 activities at 100 uM after 12 hrs by FACS relative to control
Outline: (§4)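 After 3–24 h exposure at 100 µM, HeLa cells were trypsinized. 1 × 10^6 cells in DMEM were mixed 1:1 with Z-DEVD-R110 substrate reagent and incubated 1 h at 37 °C, then washed. Released R110 read per cell by flow cytometry (ex 488/em 520 nm) and expressed as fold over untreated cells. At least three runs.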

HeLa [8] = test: Cell cycle arrest in human HeLa cells pretreated with 5 uM cyclosporin A for 1 hr assessed as G2/M phase accumulation at 100 uM after 24 hrs by FACS; outline: as §1
HeLa [9] = test: Induction of apoptosis in human HeLa cells assessed as number of cells with decreased mitochondrial membrane potential at 100 uM after 1 hr by measuring rhodamine 123 fluorescence intensity; set-up: scale not given: the % may be the effect or the level left
Outline: (§5)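 Cells in DMEM/10% FCS, medium renewed at 80% confluence, then 100 µM agent (0.1% DMSO final) for 1–24 h. Stained with 5 µM rhodamine 123 for 30 min in the dark, washed, trypsinized and resuspended in PBS; flow cytometry, percentage of cells with weak rhodamine 123 staining (reduced ΔΨm); at least three experiments, representative shown.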

HeLa [10] = test: Cell cycle arrest in human HeLa cells assessed as G1 phase accumulation at 50 uM after 24 hrs by FACS; outline: as §2
HeLa [11] = test: Induction of apoptosis in human HeLa cells assessed as increase caspase 3/7 activities at 100 uM after 24 hrs by FACS relative to control; outline: as §4
HeLa [12] = test: Cell cycle arrest in human HeLa cells pretreated with 100 uM Boc-Asp(OMe)-fmk for 1 hr assessed as G1 phase accumulation at 100 uM after 24 hrs by FACS; outline: as §1
HeLa [13] = test: Induction of apoptosis in human HeLa cells assessed as number of cells with decreased mitochondrial membrane potential at 100 uM after 12 hrs by measuring rhodamine 123 fluorescence intensity; set-up: scale not given: the % may be the effect or the level left; outline: as §5
HeLa [14] = test: Cell cycle arrest in human HeLa cells pretreated with 10 uM pifithrin-alpha for 1 hr assessed as S phase accumulation at 100 uM after 24 hrs by FACS; outline: as §1
HeLa [15] = test: Cell cycle arrest in human HeLa cells assessed as G2/M phase accumulation at 100 uM after 24 hrs by FACS; outline: as §2
HeLa [16] = test: Induction of apoptosis in human HeLa cells pretreated with 10 mM glutathione ethyl ester for 1 hr at 100 uM after 24 hrs by TUNEL assay
Outline: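 HeLa in DMEM/10% FCS, untreated or pretreated 1 h with listed inhibitor, then 100 µM agent (0.1% DMSO final) for 24 h. Pooled cells fixed in 1% paraformaldehyde (30 min, 4 °C), 70% EtOH (30 min, −20 °C); strand breaks labelled with TdT/fluorescein-BrdUTP (1 h, 37 °C), PI/RNase counterstain; flow cytometry, % apoptotic cells; ≥3 experiments.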

HeLa [17] = test: Induction of apoptosis in human HeLa cells assessed as increase in intracellular hydrogen peroxide level at 100 uM after 1 hr by FACS relative to untreated control; outline: as §3
HeLa [18] = test: Cell cycle arrest in human HeLa cells assessed as S phase accumulation at 100 uM after 24 hrs by FACS; outline: as §2
HeLa [19] = test: Induction of apoptosis in human HeLa cells assessed as increase in intracellular nitric oxide level at 100 uM after 24 hrs by FACS relative to untreated control
Outline: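 HeLa cells at 80% confluence were exposed to 100 µM for 1, 3 or 24 h and then stained with 1 µM DAF-2 for 10 min in the dark. After trypsinization, DAF-2 fluorescence was measured by flow cytometry and taken as fold versus untreated cells. At least three experiments.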

HeLa [20] = test: Cell cycle arrest in human HeLa cells pretreated with 10 mM glutathione ethyl ester for 1 hr assessed as G2/M phase accumulation at 100 uM after 24 hrs by FACS; outline: as §1
HeLa [21] = test: Cell cycle arrest in human HeLa cells pretreated with 10 uM pifithrin-alpha for 1 hr assessed as subG1 phase accumulation at 100 uM after 24 hrs by FACS; outline: as §1
HeLa [22] = test: Induction of apoptosis in human HeLa cells assessed as number of cells with decreased mitochondrial membrane potential at 100 uM after 3 hrs by measuring rhodamine 123 fluorescence intensity; set-up: scale not given: the % may be the effect or the level left; outline: as §5

CCCCCCCCCCCCC/C=C(/C(=O)OC)[C@@H](O)C(C)=O [SECOKOTOMOLIDE A]
Activity (HeLa [1]): 47.7% | Activity (HeLa [2]): 20.3% | Activity (HeLa [3]): 47.7% | Activity (HeLa [4]): 13.6% | fold change (FC) (HeLa [5]): 2.9 | Activity (HeLa [6]): 33.8% | fold change (FC) (HeLa [7]): 4.6 | Activity (HeLa [8]): 38.2% | Activity (HeLa [9]): 1.4% | Activity (HeLa [10]): 50.8% | fold change (FC) (HeLa [11]): 1.7 | Activity (HeLa [12]): 60.6% | Activity (HeLa [13]): 75.1% | Activity (HeLa [14]): 48.5% | Activity (HeLa [15]): 31% | Activity (HeLa [16]): 5.43% | fold change (FC) (HeLa [17]): 3.4 | Activity (HeLa [18]): 28.7% | fold change (FC) (HeLa [19]): 2.1 | Activity (HeLa [20]): 11.6% | Activity (HeLa [21]): 40.9% | Activity (HeLa [22]): 2.2%
